Assay outcomes deposited in PubChem BioAssay by several laboratories.
MT stabilize HCS = microtubule stabilizers in HeLa cells. HeLa tubulin immunostaining HCS, 24 h; share of cells brighter than vehicle mean+2SD. % tubulin-high responders, % at 10 µM. actives 0.83% (n = 200,000). AID 2205;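 active means plate Z-score above 3 for both tubulin-high and condensed-nucleus cell shares, with cell loss under 80%, at 10 µM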;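 further: anti alpha tubulin signal scored within the nucleus-defined area of each cell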
b-catenin transl = alters nuclear translocation of beta-catenin in HeLa cells; immunofluorescence imaging; nuclear translocation activity, % at 5 µM; actives 0.3% (n = 190,000); AID 1665;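 active means nuclear translocation activity above 50% at 5 µM, with a well cell count of 50 or more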;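 further: per-cell ratio of nuclear to cytoplasmic median beta-catenin stain intensity; plate controls were DMSO negative control for no effect and GSK-3 inhibitor IX positive control for full effect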
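Signal – beta-catenin immunofluorescence imaging with DAPI · Test system – human HeLa cell line · Dosing – 5 µM primary single dose, 0.1% DMSO, 0.02–20 µM confirmation series · Measure – % activation, nuclear-to-cytoplasmic median beta-catenin signal ratio per cell · Incubation – 24 h compound exposure at 37°C, 5% CO2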
Dynein transport = dynein cargo transport inhibition; 3617.4 mouse cells, GR-EGFP nuclear translocation imaging; test concentration mostly 20 µM; stimulated with dexamethasone, 1 µM; hits give low values; z-score, hits read low; actives 0.47% (n = 220,000); AID 1381;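 active means plate z-score of nuclear minus cytoplasmic receptor signal below a set negative limit, without overly bright fluorescence or cell loss, cut at about -3.5 in these data, passing the limit was not always enough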;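 further: z-score of nuclear minus cytoplasmic ring GR-EGFP intensity difference per well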
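Buffer or medium: tet-free, stripped-serum medium; reagent: dexamethasone at 1.0 µM final, 30 min; incubation: 48 h induction, 1 h compound, 30 min dex at 37 °C; measured by: formaldehyde fixation, Hoechst nuclear stain, 10x automated fluorescence imaging; read-out: nuclear-to-cytoplasmic GR-EGFP distribution per well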
TbHK1 inh = T. brucei hexokinase 1 inhibition; AID 1430; inhibition, % at 10 µM; recombinant TbHK1, G6PDH-coupled NADH A340; actives 0.11% (n = 220,000);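 active means inhibition of 50% or more in the single-dose primary screen; inactive means inhibition below 50%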
Rad51 HR inh = blocks human Rad51 in homologous recombination; Q06609; hRad51 DNA strand exchange, fluorescence dequenching; inhibition, % at 10 µM; actives 0.085% (n = 200,000); AID 1385;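 active means inhibition above 40% at the single screening dose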;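 further: 0% = DMSO control wells and 100% = blanks with heterologous ssDNA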
Target sequence (Q06609 whole entry, looked up): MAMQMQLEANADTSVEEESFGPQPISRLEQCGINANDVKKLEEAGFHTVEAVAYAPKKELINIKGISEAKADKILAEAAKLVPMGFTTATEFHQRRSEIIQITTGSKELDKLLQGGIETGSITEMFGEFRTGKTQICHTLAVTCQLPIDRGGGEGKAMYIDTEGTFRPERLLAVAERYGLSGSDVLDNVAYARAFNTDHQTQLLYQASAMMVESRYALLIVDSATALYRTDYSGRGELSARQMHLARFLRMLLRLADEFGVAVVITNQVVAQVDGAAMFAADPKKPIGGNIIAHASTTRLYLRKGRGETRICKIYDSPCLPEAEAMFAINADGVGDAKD
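System: hRad51 filaments on single-stranded DNA; reagent: Fluorescein- and BHQ1-tagged 47-mer duplex; compound dosing: one concentration, 10 µM final; timing: filaments 15 min 37 °C, then compound 30 min; measured by: fluorescein emission 520 nm, excitation 485 nm; benchmarks: per-plate controls and blanks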
* hit, by the source's call; x = no result shown. An excerpt weighted towards active compounds, which were near 1.5% of everything screened.

SMILES	MT stabilize HCS	b-catenin transl	Dynein transport	TbHK1 inh	Rad51 HR inh
CCOCCCNC(=O)c1cc(C)nn1-c1ccccc1	4	0	-0.78	6	10
c1ccc(-n2cnc3cc(NCc4cccs4)ccc32)cc1	41*	8	1.3	3	-2
Cc1cc(C)c2c3c(sc2n1)C1(CCSCC1)C(C#N)=C(N)O3	2	0	-0.18	-4	4
Cc1ccc(OCCNC(=O)C(=O)NCc2ccco2)cc1	17*	38	1.5	-5	4
CCOC(=O)c1[nH]c2ccc(OC)cc2c1NC(=S)N1CCN(c2ccccc2OC)CC1	20*	2	1.8	-20	-13
CCn1nc(C)c(C(=O)Nc2cc(Oc3ccc(Cl)cc3)cc([N+](=O)[O-])c2)c1C	29*	3	-0.057	-22	-10
COc1ccc(C2C3=C(CC(C)(C)CC3=O)Nc3c2c(=O)n(C)c(=O)n3C)cc1OC (stereo unspecified)	3	-5	0.39	-6	3
O=C(N/N=C/c1cccc([N+](=O)[O-])c1)c1cc(-c2ccccc2)nc2ccccc12	3	2	0.92	-22	-2
CCC(CC)C(=O)NCCN1CCN(C(=O)C(CC)CC)CC1	3	0	-1.5	-6	-3
Cc1c(C(=O)OCC(C)C)[nH]c2c1C(=O)CC(c1ccco1)C2 (stereo unspecified)	3	183*	-0.7	1	-2
COc1cccc(OC)c1C(=O)Nc1cc(C)nn1-c1nc2ccccc2[nH]1	9.3*	0	0.54	-4	-22
O=C(/C=C/c1ccco1)N1CCN(c2ncccn2)CC1	9.8*	x	-0.6	-7	8
COc1ccccc1-c1nnc2sc(-c3cc4ccccc4o3)nn12	44	94*	2	-18	x
COc1ccccc1-c1nnc2sc(-c3ccc(N(C)C)cc3)nn12	8	74*	-0.53	-31	7
O=C(Cc1csc(Nc2nc(=S)[nH]c3ccccc23)n1)N1CCN(c2cccc(Cl)c2)CC1	14	-2	2.1	6	-18
CCN(CC)CCNc1ncnc2c1[nH]c1ccc(OC)cc12	2	x	-0.21	-8	0
Cc1c(Br)c(=O)[nH]c(=O)n1COCc1ccccc1	2	0	-0.24	-7	1
Cc1cccc(N2CCN(C(=O)c3ccncc3)CC2)c1C	45*	x	-0.17	0	-4
CSC1=NC(C(Cl)(Cl)Cl)N=C(c2ccc(C)cc2)N1 (stereo unspecified)	8	108*	0.36	-2	3
Cc1nc2c(sc3nc4c(cc32)COC(C)(C)C4)c(=O)n1CC(=O)NCc1ccco1	28*	x	2.3	-12	2
COC(=O)c1[nH]c2c(c1C)C(=O)CC(c1ccccc1)C2 (stereo unspecified)	4	56*	0.12	0	-2
CC(C)OCCCNC(=O)c1ccncc1	2	-6	-0.7	-3	-2
Cc1cccc(N2CCN(C(=O)N3CCOCC3)CC2)c1C	36*	30	0.22	-2	-4
Cc1nn(-c2ccccc2)c(C)c1-c1cc(C(=O)N/N=C/c2cccnc2)[nH]n1	3	-3	-0.17	-7	7
O=C(CNc1cccc2ccccc12)N/N=C/c1ccc[nH]1	x	0	-1.2	-10	14
SMILES	MT stabilize HCS	b-catenin transl	Dynein transport	TbHK1 inh	Rad51 HR inh
COc1ccc(OC)c(NC(=O)CN(c2ccc(C)cc2)S(=O)(=O)c2c(C)noc2C)c1	2	-4	-0.68	0	-1
O=C(N/N=C/c1ccc(Cl)cc1Cl)Nc1ccccc1	19*	10	-0.69	11	-3
COc1ccccc1-c1nnc2sc(-c3cnccn3)nn12	2	3	-0.39	-5	3
Fc1ccc(Br)cc1C1C=C(c2ccc(Br)cc2)Nc2ncnn21 (stereo unspecified)	49*	-11	1.4	-4	7
COc1ccc(S(=O)(=O)NCC2CCCN(Cc3ccc(C)o3)C2)cc1 (stereo unspecified)	2	-3	0.97	0	0
Cc1cc(C)cc(Nc2c3c(nc4ncnn24)CCC3)c1	12*	0	0.26	-3	-4
CCOc1cc(CNCCO)cc(Br)c1OCc1ccccc1Cl	5	2	1.4	3	6
Nc1cc(Cl)ccc1C(=O)OCC(=O)NC1CCCCC1	5	-1	-0.03	-3	1
CCOC(=O)c1cn(CC(=O)Nc2cccc(Cl)c2)nn1	2	-1	-1.2	1	4
Cc1ccccc1C=Nc1ccccc1C(N)=O	22*	28	3.3	-4	-24
OC(CNCC(c1ccc(Cl)cc1Cl)c1c[nH]c2ccccc12)c1ccccc1 (stereo unspecified)	11*	-3	1.9	3	-3
S=c1[nH]nc(COc2ccc3ccccc3c2)o1	2	-2	-0.18	8	-2
COc1ccccc1-c1nn2c(C(F)(F)F)nnc2s1	14*	-3	0.66	2	0
COc1ccc(-n2nnnc2/C=C\Nc2ccccc2C(=O)c2ccccc2)cc1	21*	62*	0.048	-13	1
Cc1cc(C)n(-c2nc3c(c(=O)[nH]c(=O)n3C)n2C)n1	2	-6	-0.3	1	0
O=S(=O)(c1ccc(S(=O)(=O)N(Cc2ccccc2)Cc2ccco2)cc1)N1CCCC1	3	x	-0.046	5	2
O=C(CCN1CCc2ccccc2C(c2ccccc2)C1)c1ccc2c(c1)OCCO2 (stereo unspecified)	1	2	-1	1	-1
COC(=O)C(C)n1nc(C)n(-c2ccc(C)cc2)c1=O (stereo unspecified)	2	3	0.64	1	3
O=S(=O)(NC1=NCCCCC1)c1ccccc1Cl	x	1	0.0051	-5	8
Cc1onc(-c2ccccc2)c1C(=O)Nc1cc(C(F)(F)F)ccc1N1CCOCC1	33*	70*	-0.13	-2	3
Cc1ccc(-c2cc(C(=O)N/N=C/c3c(C)nn(-c4ccccc4)c3C)n[nH]2)s1	6	122*	0.74	-6	9
Cn1cc(/C=N/n2cnc3scc(-c4ccccc4)c3c2=O)c2ccccc21	28*	71*	-0.05	48	-3
CN(C)S(=O)(=O)c1ccc(N=Cc2c(C(F)(F)F)[nH]n(C)c2=O)cc1	4	-3	-0.58	6	5
Cc1cc(NC(=O)c2cc(-c3ccncc3)nc3c(C)cccc23)no1	37*	x	0.048	-9	3
COc1ccc(OC)c(Nc2ncnc3c2cnn3-c2cccc(C)c2)c1	35*	1	-1.6	-5	-1
